Assay results: the EternaBench riboswitch data

Test system: MS2 coat protein
Assay: apparent Kd, MS2 coat protein; higher = weaker binding; RNA-MaP array; FMN 200 µM where present
How it was run: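 Green signal from SNAP-549-labelled MS2 coat protein was normalised to red-channel RNA signal and to the median Fmax of control clusters. The protein was titrated from 0.7 or 1.5 nM, doubling to 3 µM, without and then with constant ligand, over designs transcribed by stalled E. coli RNA polymerase on Illumina sequencing-chip clusters, in 100 mM Tris-HCl pH 7.5, 80 mM KCl, 4 mM MgCl2, BSA, DTT, yeast tRNA and Tween-20. The apparent Kd is the median of filtered per-cluster binding-curve fits.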

[1] = designed as: ON switch for flavin mononucleotide, no ligand
[2] = ligand present: flavin mononucleotide, designed as: ON switch for flavin mononucleotide
[3] = designed as: OFF switch for flavin mononucleotide, no ligand
[4] = ligand present: flavin mononucleotide, designed as: OFF switch for flavin mononucleotide

Row | Sequence | apparent Kd [1] [nM] | apparent Kd [2] [nM] | apparent Kd [3] [nM] | apparent Kd [4] [nM]
1 | AUGCCUAAUGAGAAGGUGUGUAUAAAUUAUAUACAAGGAUAUCGGUCAAGCAUGAAAACAUGAGGAUCACCCAUGUUAAGGCAU | 7.77 | 6.72 | – | –
2 | UUCAUGUUGCGAGGAUAUCGUGUUAACAUGAGGAUCACCCAUGUAUAGGUUUAUUAAUUAGUUUUCGAGAAGGCGCUUUUAGUA | 215 | 158 | – | –
3 | UGAUAGGACAGAGGAUAUACGUAUAAUUCCUUCAACAUGAGGAUCACCCAUGUAGAAGGCUGUCCUAUCUAAGUCGGAAACGAC | – | – | 4.81 | 5.33
4 | UAGAGUCGCGUCAGGAUAUACCACUUAACCCAGUAGUAGAAGGGACAUGAGGAUCACCCAUGUCGGUGUUAGCC | – | – | 23.2 | 26.2
5 | CCUUUAUAGAUCCAUUUUAACAACAUGAGGAUCACCCAUGUGCAGGAUAUCGAUUGUUUUACUUUCGAGAAGGGCAAAUUCAGC | – | – | 19.3 | 48.7
6 | UUAAUAAGUGUGAGGAUAUGCUGGUCCUUGGAUCAGCAGAAGGCACAUGAGGAUCACCCAUGUACAAUAUAUUA | – | – | 33.6 | 215
7 | UUAUAUAGUGUGAGGAUAUGCUGGUCCUUGGAUCAGCAGAAGGCACAUGAGGAUCACCCAUGUAGUUUAUUUUU | – | – | 25.4 | 144
8 | CUUUUGUGAGGAUAUCAGUAGUAAAAAAAUAAAAUUUCUACUGAGAAGGCACAUGAGGAUCACCCAUGUUCCUC | – | – | 34 | 184
9 | AACAAUGGUUAACAUGAGGAUCACCCAUGUUGGAAGCCUUCACAGGAUAUGUAGCGGGCAUACGCACAGAAGGGUGAUCGCGGU | 37.5 | 32.6 | – | –
10 | GUAGCAUACCGAGGAUAUUCAUACCGGAAACGGACAUGAGGAUCACCCAUGUGGCGAAAGCCUUUGGAGAAGGCGGAAUGCUAC | 13.2 | 11.7 | – | –
11 | GUCGGAAACGACAAUGAUAGGACUGAGGAUAUACAUAAGUAAGUCCACACAUGAGGAUCACCCAUGUAGAAGGCAGUCCUAUCU | – | – | 21.9 | 187
12 | AAGACAUGAGGAUCACCCAUGUAAAGACCGGUCGAUCAAUGUGAGGAUAUUCCAUAAUUGAUAGGGAAGAAGGCACUGGGUUGA | 177 | 130 | – | –
13 | UUUUUUGUUGUGAGGAUAUCGUUGUUGUUGUGGAUCGAGAAGGCACAUGAGGAUCACCCAUGUUUGUUGUGGUU | – | – | 89.1 | 220
14 | CUUUUGUGAGGAUAUCAGUGGUAAUACAAUAGUAUUACUACUGAGAAGGCACAUGAGGAUCACCCAUGUUCCUC | – | – | 44.5 | 220
15 | GACUCGAAUGUAGGAUAUGCUGAGGAUAACUCAGCAGAAGGACAUGAGGAUCACCCAUGUCAAUGAGUGAAUAAUAAACGAGUC | – | – | 29 | 245
16 | GUCUGGCUAGGAUAUACAGUGUCCACGAGUUAGUUGCUCUAACAUGAGGAUCACCCAUGUAGAAGGAGCGAGAA | – | – | 20.5 | 63.7
17 | UGGUUGCGAGUAGGAUAUGGUGUUUUUGUUUGGUUAGAAGGGUUCGUGAUUGUGACAUGAGGAUCACCCAUGUGUGUUGUUGUU | 63.6 | 70.5 | – | –
18 | CCACUCUAUGCAGGAUAUCGAGCCUGGGCCUUAUUUUUUGUAAACAUGAGGAUCACCCAUGUCUUCGAGAAGGGCAUAACAACG | – | – | 178 | 241

Row | Sequence | apparent Kd [1] [nM] | apparent Kd [2] [nM] | apparent Kd [3] [nM] | apparent Kd [4] [nM]
19 | GGAAAACAUGAGGAUCACCCAUGUGAGGAUAUCGAUGUCCAAAGGAAAGUGCGGGACUCGAGAAGGCACUUGGA | – | – | 45.4 | 39
20 | CGAUGACAAAGUCAUCGAAUACGAACAUGAGGAUCACCCAUGUAGGAUAUGCUACUCAAAGAGUAGCAGAAGGACAUGUGCCUU | – | – | 36.9 | 271
21 | UUGGUAUCUGCAGGAUAUUGUAUUUUAAUACUUCAAGAAGGGCAUUACAUGAGGAUCACCCAUGUUUACAUGGUCAUAUUAGUU | – | – | 26.1 | 20.8
22 | UUGUACAUAGGAUAUAGUUGUUUGUACAUGAGGAUCACCCAUGUUAUGUAUGUUUUGUUUCUAGAAGGAUGUUGAU | – | – | 50.2 | 38.9
23 | AAUAAGCUAGGAUAUACAUGAGGAUCACCCAUGUGAGGGCACGGCCGGCGCGUUUCCGGUAGAAGGAGUCAUAA | – | – | 34.5 | 25.2
24 | AAGAGUAGAGGAUAUACAUGAGGAUCACCCAUGUAAUCCAGAUAAGGAAGCAUGUCGUGUAGAAGGCUGCAUGA | – | – | 15.9 | 12.8
25 | GAGAUGUGAGGAUAUCUAGACCGCGGAAGAGCUGCGGUCCGAGAGAAGGCACAUGAGGAUCACCCAUGUGAUGA | – | – | 46.2 | 145
26 | UCGUGUUAUACAGGAUAUGUUUAGGUUUAUUCAUUCAGUUAUUAAUUUAUGACAGAAGGGUAUACAUGAGGAUCACCCAUGUCA | – | – | 761 | 306
27 | CGCUAUGACAUAGGAUAUUGAUACAUGAGGAUCACCCAUGUCAACCAUGAAGCUCGAAUUGUUGACAAGAAGGAUGUGGUAGCG | 157 | 72.9 | – | –
28 | AUAGCUCCCUAGAAGGGCCAACGACAAUUGCAUCACGUAGUUGGCGUAGGUAGGAUAUGGGACAUGAGGAUCACCCAUGUGUAG | 27 | 16.1 | – | –
29 | GGUCCGUAACAGAAGGCCGUAACUGGUAGUGGCGGAGGAUAUGUGGGCGGCCCUUGACAACAUGAGGAUCACCCAUGUAUGUAA | 335 | 20.3 | – | –
30 | UAAGUUGAGGAGAAGGGAGCACAUGAGGAUCACCCAUGUGGUCCUUUGUGCUCAGGAUAUCCAUGGAGCUCCGUCGCGUUCCAU | – | – | 4.49 | 3.32
31 | CCACAGGUAGGAUAUGCUGGGUGGGAUAAAUAUUUCCUGAGACAUGAGGAUCACCCAUGUAGAAGGACCAAAAG | – | – | 18.3 | 16.1
32 | ACGUCCCUCCAGAAGGGCAACUCGACAUGAGGAUCACCCAUGUUUACUUGCAGGAUAUGGUGGUAGAUCUAGUUAGCUCGAAGG | 176 | 47.4 | – | –
33 | UCCUUACUGGUCAGGAUAUACAUUCGCUACUCCUUGUAGAAGGGACAUGAGGAUCACCCAUGUACUUUACAUUC | – | – | 17.4 | 18.9
34 | CAGUUUUGAGGAUAUCCAUCCUCCUACAUGAGGAUCACCCAUGUUUCCCUCUGGGUUUUCGGAGAAGGCAGUUAUU | – | – | 326 | 283
35 | AUUUCAAUUGUUUACAUGAGGAUCACCCAUGUCAUAAGUCAUGAGGAUAUGGUAUUGUAGUUAUUCCAGAAGGCAUAUAGCUUA | 38.5 | 14.4 | – | –
36 | CACGGAUAGUAGAAGGGUGACAUGAGGAUCACCCAUGUACUUAUGUAGGUAUUACUAUAUAAUUCACAGGAUAUACUAUCCGUG | 794 | 90.3 | – | –
